Reference: ChEMBL document CHEMBL1131631, “Piperazinyl oxazolidinone antibacterial agents containing a pyridine, diazene, or triazene heteroaromatic ring” (1998)
Values after ≈ are worked out from the molar mass of the structure shown.

Tests used:
Streptococcus pneumoniae = assay: Minimum inhibitory concentration Streptococcus pneumoniae UC9912; format: functional
Outline: (§1)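 MIC in µg/mL. S. aureus UC 9213 is methicillin-susceptible, and S. aureus UC 6685 and S. epidermidis UC 12084 are methicillin-resistant. E. faecalis UC 9217 and S. pneumoniae UC 9912 were also tested.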

Staphylococcus aureus [1] = assay: Minimum inhibitory concentration against Staphylococcus aureus UC9213; format: functional; outline: as §1
Mus musculus [2] = assay: Compound was tested against Staphylococcus aureus UC9213 after po administration in mouse; format: functional
Outline: (§2)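 Lethal systemic S. aureus infection in mice, with oral dosing. The ED50 is the dose in mg/kg body weight per dose that reduces mortality by 50%. The 95% confidence limits are −50% and +100% of the nominal value.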

Staphylococcus aureus [3] = assay: Minimum inhibitory concentration against Staphylococcus aureus UC6685; format: functional; outline: as §1
Enterococcus faecalis = assay: Minimum inhibitory concentration against Enterococcus faecalis UC9217; format: functional; outline: as §1
Mus musculus [4] = assay: compound was tested against Staphylococcus aureus UC9213 the eperezolid administered (PO) in mouse positive control expressed as ED50 values.
[5] = test system: Staphylococcus epidermidis; assay: Minimum inhibitory concentration against Staphylococcus epidermis UC12084; format: functional; outline: as §1
Staphylococcus aureus [6] = assay: compound was tested against Staphylococcus aureus UC9213 after po administration.; format: functional; outline: as §2
Staphylococcus aureus [7] = assay: compound was tested against Staphylococcus aureus UC9213 the eperezolid administered positive control expressed as ED50 values.; format: functional
Outline: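 Eperezolid was given orally in the same lethal systemic mouse S. aureus trial as the test agents. The ED50 is the mg/kg/dose that reduces mortality by 50%.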

Caco-2 [8] = assay: permeability assessment across a monolayer of caco-2 cells in presence of GSH in aqueous base.; format: functional, Homo sapiens
Caco-2 [9] = assay: permeability assessment across a monolayer of caco-2 cells in absence of GSH in aqueous base.; format: functional, Homo sapiens
Caco-2 [10] = assay: permeability assessment across […]; format: functional, Homo sapiens

Row | Structure (SMILES) | MIC (Streptococcus pneumoniae) | MIC (Staphylococcus aureus [1]) | ED50 (Mus musculus [2]) | MIC (Staphylococcus aureus [3]) | MIC (Enterococcus faecalis) | ED50 (Mus musculus [4]) | MIC [5] | ED50 (Staphylococcus aureus [6]) | ED50 (Staphylococcus aureus [7]) | [A] (Caco-2 [8]) | [A] (Caco-2 [9]) | [EA] (Caco-2 [10])
1 | CC(=O)NC[C@H]1CN(c2ccc(N3CCN(c4ccc(C#N)cn4)CC3)c(F)c2)C(=O)O1 | 0.5 µg/mL (≈ 1.14 µM) | 2 µg/mL (≈ 4.56 µM) | 6.8 mg/kg | 2 µg/mL (≈ 4.56 µM) | 1 µg/mL (≈ 2.28 µM) | 5.8 mg/kg | 0.5 µg/mL (≈ 1.14 µM) |  |  |  |  | 
2 | CC(=O)NC[C@H]1CN(c2ccc(N3CCN(c4cccc(C)n4)CC3)c(F)c2)C(=O)O1 | 0.5 µg/mL (≈ 1.17 µM) | 4 µg/mL (≈ 9.36 µM) |  | 2 µg/mL (≈ 4.68 µM) | 2 µg/mL (≈ 4.68 µM) |  | 2 µg/mL (≈ 4.68 µM) |  |  |  |  | 
3 | COc1nc(OC)nc(N2CCN(c3ccc(N4C[C@H](CNC(C)=O)OC4=O)cc3F)CC2)n1 | 0.5 µg/mL (≈ 1.05 µM) | 4 µg/mL (≈ 8.41 µM) |  | 2 µg/mL (≈ 4.21 µM) | 1 µg/mL (≈ 2.1 µM) |  | 1 µg/mL (≈ 2.1 µM) |  |  |  |  | 
4 | CC(=O)NC[C@H]1CN(c2ccc(N3CCN(c4nc(F)c(F)cc4F)CC3)c(F)c2)C(=O)O1 | 0.5 µg/mL (≈ 1.07 µM) | 2 µg/mL (≈ 4.28 µM) |  | 2 µg/mL (≈ 4.28 µM) | 2 µg/mL (≈ 4.28 µM) |  | 1 µg/mL (≈ 2.14 µM) |  |  |  |  | 
5 | CC(=O)NC[C@H]1CN(c2ccc(N3CCN(c4cncc(Cl)n4)CC3)c(F)c2)C(=O)O1 | 0.5 µg/mL (≈ 1.11 µM) | 2 µg/mL (≈ 4.46 µM) |  | 1 µg/mL (≈ 2.23 µM) | 1 µg/mL (≈ 2.23 µM) |  | 0.5 µg/mL (≈ 1.11 µM) | > 20 mg/kg | 3.2 mg/kg |  |  | 
6 | CC(=O)NC[C@H]1CN(c2ccc(N3CCN(c4ccc(C)nn4)CC3)c(F)c2)C(=O)O1 | 0.5 µg/mL (≈ 1.17 µM) | 4 µg/mL (≈ 9.34 µM) | 6.3 mg/kg | 2 µg/mL (≈ 4.67 µM) | 2 µg/mL (≈ 4.67 µM) | 8.7 mg/kg | 1 µg/mL (≈ 2.33 µM) |  |  |  |  | 
7 | CC(=O)NC[C@H]1CN(c2ccc(N3CCN(c4cnccn4)CC3)c(F)c2)C(=O)O1 | 0.5 µg/mL (≈ 1.21 µM) | 2 µg/mL (≈ 4.83 µM) | 12.5 mg/kg | 1 µg/mL (≈ 2.41 µM) | 2 µg/mL (≈ 4.83 µM) | 3.2 mg/kg | 0.5 µg/mL (≈ 1.21 µM) |  |  |  |  | 
8 | CC(=O)NC[C@H]1CN(c2ccc(N3CCN(c4nc(N)nc(N)n4)CC3)c(F)c2)C(=O)O1 | 0.5 µg/mL (≈ 1.12 µM) | 4 µg/mL (≈ 8.98 µM) | > 20 mg/kg | 4 µg/mL (≈ 8.98 µM) | 2 µg/mL (≈ 4.49 µM) | 4.4 mg/kg | 1 µg/mL (≈ 2.24 µM) |  |  |  |  | 
9 | CC(=O)NC[C@H]1CN(c2ccc(N3CCN(c4c(F)c(F)nc(F)c4F)CC3)c(F)c2)C(=O)O1 | 2 µg/mL (≈ 4.12 µM) | > 16 µg/mL |  | > 16 µg/mL | > 16 µg/mL |  | > 16 µg/mL |  |  |  |  | 
10 | CC(=O)NC[C@H]1CN(c2ccc(N3CCN(c4nc(C)cc(C)c4C#N)CC3)c(F)c2)C(=O)O1 | 1 µg/mL (≈ 2.14 µM) | 4 µg/mL (≈ 8.57 µM) |  | 4 µg/mL (≈ 8.57 µM) | 4 µg/mL (≈ 8.57 µM) |  | 2 µg/mL (≈ 4.29 µM) |  |  |  |  | 
11 | CC(=O)NC[C@H]1CN(c2ccc(N3CCN(c4nnc(Cl)c(C)c4C)CC3)c(F)c2)C(=O)O1 | 2 µg/mL (≈ 4.19 µM) | > 16 µg/mL |  | > 16 µg/mL | > 16 µg/mL |  | 4 µg/mL (≈ 8.39 µM) |  |  |  |  | 
12 | CC(=O)NC[C@H]1CN(c2ccc(N3CCN(c4cc(N)nc(N)n4)CC3)c(F)c2)C(=O)O1 | < 0.5 µg/mL | 8 µg/mL (≈ 18 µM) |  | 4 µg/mL (≈ 9 µM) | 2 µg/mL (≈ 4.5 µM) |  | 1 µg/mL (≈ 2.25 µM) |  |  |  |  | 
13 | CC(=O)NC[C@H]1CN(c2ccc(N3CCN(c4nccc(C(F)(F)F)n4)CC3)c(F)c2)C(=O)O1 | 2 µg/mL (≈ 4.15 µM) | > 16 µg/mL |  | > 16 µg/mL | > 16 µg/mL |  | 16 µg/mL (≈ 33.2 µM) |  |  |  |  | 
14 | CC(=O)NC[C@H]1CN(c2ccc(N3CCN(c4cc(C)c(Cl)nn4)CC3)c(F)c2)C(=O)O1 | 1 µg/mL (≈ 2.16 µM) | 8 µg/mL (≈ 17.3 µM) |  | 4 µg/mL (≈ 8.64 µM) | 4 µg/mL (≈ 8.64 µM) |  | 2 µg/mL (≈ 4.32 µM) | > 20 mg/kg | 8.7 mg/kg |  |  | 
15 | CCCOc1nc(Cl)nc(N2CCN(c3ccc(N4C[C@H](CNC(C)=O)OC4=O)cc3F)CC2)n1 | 2 µg/mL (≈ 3.94 µM) | 16 µg/mL (≈ 31.5 µM) |  | 8 µg/mL (≈ 15.7 µM) | 8 µg/mL (≈ 15.7 µM) |  | 8 µg/mL (≈ 15.7 µM) |  |  |  |  | 
16 | CC(=O)NC[C@H]1CN(c2ccc(N3CCN(c4ccccn4)CC3)c(F)c2)C(=O)O1 | 0.5 µg/mL (≈ 1.21 µM) | 4 µg/mL (≈ 9.67 µM) | 11.2 mg/kg | 2 µg/mL (≈ 4.84 µM) | 2 µg/mL (≈ 4.84 µM) | 6 mg/kg | 1 µg/mL (≈ 2.42 µM) |  |  | 37 µM | 37 µM | 
17 | CC(=O)NC[C@H]1CN(c2ccc(N3CCN(c4cc(C#N)ccn4)CC3)c(F)c2)C(=O)O1 | 0.5 µg/mL (≈ 1.14 µM) | 1 µg/mL (≈ 2.28 µM) |  | 1 µg/mL (≈ 2.28 µM) | 1 µg/mL (≈ 2.28 µM) |  | 1 µg/mL (≈ 2.28 µM) |  |  |  |  | 
18 | CC(=O)NC[C@H]1CN(c2ccc(N3CCN(c4ccncn4)CC3)c(F)c2)C(=O)O1 | 0.5 µg/mL (≈ 1.21 µM) | 2 µg/mL (≈ 4.83 µM) | 4.4 mg/kg | 2 µg/mL (≈ 4.83 µM) | 1 µg/mL (≈ 2.41 µM) | 1.8 mg/kg | 1 µg/mL (≈ 2.41 µM) |  |  | 40 µM | 40 µM | 50 µM
19 | CC(=O)NC[C@H]1CN(c2ccc(N3CCN(c4ncccc4C#N)CC3)c(F)c2)C(=O)O1 | 0.5 µg/mL (≈ 1.14 µM) | 2 µg/mL (≈ 4.56 µM) | > 20 mg/kg | 2 µg/mL (≈ 4.56 µM) | 1 µg/mL (≈ 2.28 µM) | 3.2 mg/kg | 0.5 µg/mL (≈ 1.14 µM) |  |  |  |  | 
20 | CC(=O)NC[C@H]1CN(c2ccc(N3CCN(c4ccnc(C)c4)CC3)c(F)c2)C(=O)O1 | 0.25 µg/mL (≈ 0.585 µM) | 4 µg/mL (≈ 9.36 µM) |  | 2 µg/mL (≈ 4.68 µM) | 2 µg/mL (≈ 4.68 µM) |  | 0.5 µg/mL (≈ 1.17 µM) |  |  |  |  | 
21 | CC(=O)NC[C@H]1CN(c2ccc(N3CCN(c4c(Cl)c(Cl)nc(Cl)c4Cl)CC3)c(F)c2)C(=O)O1 | > 16 µg/mL | > 16 µg/mL |  | > 16 µg/mL | > 16 µg/mL |  | > 16 µg/mL |  |  |  |  | 
22 | CC(=O)NC[C@H]1CN(c2ccc(N3CCN(c4cc(NC(C)=O)c(Cl)nn4)CC3)c(F)c2)C(=O)O1 | 4 µg/mL (≈ 7.91 µM) | > 16 µg/mL |  | > 16 µg/mL | > 16 µg/mL |  | 16 µg/mL (≈ 31.6 µM) |  |  |  |  | 
23 | CC(=O)NC[C@H]1CN(c2ccc(N3CCN(c4ncccn4)CC3)c(F)c2)C(=O)O1 | 0.5 µg/mL (≈ 1.21 µM) | 2 µg/mL (≈ 4.83 µM) | 6 mg/kg | 2 µg/mL (≈ 4.83 µM) | 2 µg/mL (≈ 4.83 µM) | 6.2 mg/kg | 0.5 µg/mL (≈ 1.21 µM) |  |  |  |  | 
24 | CC(=O)NC[C@H]1CN(c2ccc(N3CCN(c4ccncc4)CC3)c(F)c2)C(=O)O1 | < 0.125 µg/mL | 4 µg/mL (≈ 9.67 µM) |  | 2 µg/mL (≈ 4.84 µM) | 2 µg/mL (≈ 4.84 µM) |  | 0.5 µg/mL (≈ 1.21 µM) |  |  |  |  | 
25 | CC(=O)NC[C@H]1CN(c2ccc(N3CCN(c4ccc5nc(C)c(C(C)=O)n5n4)CC3)c(F)c2)C(=O)O1 | 0.5 µg/mL (≈ 0.981 µM) | 4 µg/mL (≈ 7.85 µM) |  | 4 µg/mL (≈ 7.85 µM) | 4 µg/mL (≈ 7.85 µM) |  | 1 µg/mL (≈ 1.96 µM) |  |  |  |  | 
26 | CC(=O)NC[C@H]1CN(c2ccc(N3CCN(c4ccnc5ccccc45)CC3)c(F)c2)C(=O)O1 | 0.25 µg/mL (≈ 0.539 µM) | 2 µg/mL (≈ 4.31 µM) |  | 2 µg/mL (≈ 4.31 µM) | 2 µg/mL (≈ 4.31 µM) |  | 0.5 µg/mL (≈ 1.08 µM) |  |  |  |  | 
27 | CC(=O)NC[C@H]1CN(c2ccc(N3CCN(c4cccnn4)CC3)c(F)c2)C(=O)O1 | 0.5 µg/mL (≈ 1.21 µM) | 4 µg/mL (≈ 9.65 µM) | 8.8 mg/kg | 2 µg/mL (≈ 4.83 µM) | 2 µg/mL (≈ 4.83 µM) | 8.7 mg/kg | 0.5 µg/mL (≈ 1.21 µM) |  |  | 36 µM |  | 
28 | CC(=O)NC[C@H]1CN(c2ccc(N3CCN(c4cccc(F)n4)CC3)c(F)c2)C(=O)O1 | 0.5 µg/mL (≈ 1.16 µM) | 2 µg/mL (≈ 4.64 µM) |  | 2 µg/mL (≈ 4.64 µM) | 2 µg/mL (≈ 4.64 µM) |  | 1 µg/mL (≈ 2.32 µM) |  |  |  |  | 
